Reference: ChEMBL document CHEMBL1944568, “Synthesis and biological evaluation of benzo[d]imidazole derivatives as potential anti-cancer agents” (Bioorg Med Chem Lett, 2012)
Activity calls are given as the source filed them. The rule behind the calls is not given here.

Experiments:
MCF7 [1] = experiment: Cytotoxicity against human MCF7 cells after 48 hrs by MTT assay; type: functional; settings: MCF7, 48 h
HCT-116 [2] = experiment: Cytotoxicity against human HCT116 cells after 48 hrs by MTT assay; type: functional; settings: HCT-116, 48 h
[3] = biological target: Cyclin-dependent kinase 9 (Homo sapiens) (UniProt P50750); experiment: Inhibition of CDK9-mediated phosphorylation of RNA polymerase 2 at Ser2 in human HCT116 cells at GI50 after 24 hrs by Western blot analysis; type: cell-based; settings: HCT-116
In short: (§1)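 Western blot of HCT-116 cells after 24 h treatment across a concentration series, probing RNAPII CTD pSer-2 with β-actin as the internal loading control.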

HCT-116 [4] = experiment: Cell cycle arrest in human HCT116 cells at 5 times GI50 after 24 hrs by AnnexinV/PI staining-based flow cytometry; type: functional
CDK9/cyclin T1 = CDK9/cyclin T1 (Homo sapiens, UniProt P50750); experiment: Inhibition of CDK9/CyclinT1; type: protein-complex assay
HCT-116 [5] = experiment: Induction of apoptosis in human HCT116 cells assessed as early apoptosis cells at 5 times GI50 after 24 hrs by AnnexinV/PI staining-based flow cytometry; type: functional
In short: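 HCT-116 cells were treated for 24 h alongside a DMSO control, stained with annexin V/PI and analysed by flow cytometry. Early apoptotic cells were scored as AnnV+/PI−, and late apoptotic cells as AnnV+/PI+. Values are mean ± s.d.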

[6] = biological target: Cyclin-dependent kinase 9 (Homo sapiens) (UniProt P50750); experiment: Inhibition of CDK9 in human HCT116 cells assessed as reduction in MDM2 protein level at GI50 after 24 hrs by Western blot analysis; type: cell-based; settings: HCT-116
[7] = biological target: Cyclin-dependent kinase 9 (Homo sapiens) (UniProt P50750); experiment: Inhibition of CDK9 in human HCT116 cells assessed as reduction in Mcl-1 protein level at GI50 after 24 hrs by Western blot analysis; type: cell-based; settings: HCT-116
[8] = biological target: Cyclin-dependent kinase 2/cyclin A (Homo sapiens) (UniProt P24941+P20248+P78396); experiment: Inhibition of CDK2/Cyclin A; type: protein-complex assay
[9] = biological target: Cyclin-dependent kinase 9 (Homo sapiens) (UniProt P50750); experiment: Inhibition of CDK9-mediated phosphorylation of RNA polymerase 2 at Ser2 in human HCT116 cells after 24 hrs by Western blot analysis; type: cell-based; settings: HCT-116; in short: as §1
HCT-116 [10] = experiment: Induction of apoptosis in human HCT116 cells assessed as caspase-3 activation at GI50 after 24 hrs; type: functional, cell-based
In short: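 HCT-116 cells exposed for 24 h at the respective GI₅₀ or 5×GI₅₀ concentration, with a DMSO control, then assayed for caspase-3 activity. Data are mean ± s.d. of two independent experiments, and significance versus DMSO was set at p <0.05.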

HCT-116 [11] = experiment: Induction of apoptosis in human HCT116 cells assessed as at 5 times GI50 after 24 hrs by AnnexinV/PI staining-based flow cytometry
HCT-116 [12] = experiment: Cell cycle arrest in human HCT116 cells assessed as accumulation at G2/M phase at 5 times GI50 after 24 hrs by […]PI staining-based flow cytometry; type: functional
HCT-116 [13] = experiment: Ratio of DRB GI50 to compound GI50 for human HCT116 cells; type: functional
MCF7 [14] = experiment: Ratio of DRB GI50 to compound GI50 for human MCF7 cells; type: functional

Cyclin-dependent kinase 9 (Homo sapiens), sequence (P50750 whole entry): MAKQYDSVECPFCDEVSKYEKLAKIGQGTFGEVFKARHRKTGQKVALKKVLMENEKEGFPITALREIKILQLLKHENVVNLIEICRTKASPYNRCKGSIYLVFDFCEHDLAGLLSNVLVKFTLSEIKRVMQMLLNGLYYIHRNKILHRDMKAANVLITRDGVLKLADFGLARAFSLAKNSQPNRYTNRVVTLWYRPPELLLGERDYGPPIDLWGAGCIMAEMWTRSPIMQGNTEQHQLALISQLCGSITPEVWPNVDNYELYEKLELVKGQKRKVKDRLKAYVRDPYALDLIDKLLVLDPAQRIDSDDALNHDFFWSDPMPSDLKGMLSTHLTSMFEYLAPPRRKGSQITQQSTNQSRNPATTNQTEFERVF
CDK9/cyclin T1, sequence (O60563 whole entry): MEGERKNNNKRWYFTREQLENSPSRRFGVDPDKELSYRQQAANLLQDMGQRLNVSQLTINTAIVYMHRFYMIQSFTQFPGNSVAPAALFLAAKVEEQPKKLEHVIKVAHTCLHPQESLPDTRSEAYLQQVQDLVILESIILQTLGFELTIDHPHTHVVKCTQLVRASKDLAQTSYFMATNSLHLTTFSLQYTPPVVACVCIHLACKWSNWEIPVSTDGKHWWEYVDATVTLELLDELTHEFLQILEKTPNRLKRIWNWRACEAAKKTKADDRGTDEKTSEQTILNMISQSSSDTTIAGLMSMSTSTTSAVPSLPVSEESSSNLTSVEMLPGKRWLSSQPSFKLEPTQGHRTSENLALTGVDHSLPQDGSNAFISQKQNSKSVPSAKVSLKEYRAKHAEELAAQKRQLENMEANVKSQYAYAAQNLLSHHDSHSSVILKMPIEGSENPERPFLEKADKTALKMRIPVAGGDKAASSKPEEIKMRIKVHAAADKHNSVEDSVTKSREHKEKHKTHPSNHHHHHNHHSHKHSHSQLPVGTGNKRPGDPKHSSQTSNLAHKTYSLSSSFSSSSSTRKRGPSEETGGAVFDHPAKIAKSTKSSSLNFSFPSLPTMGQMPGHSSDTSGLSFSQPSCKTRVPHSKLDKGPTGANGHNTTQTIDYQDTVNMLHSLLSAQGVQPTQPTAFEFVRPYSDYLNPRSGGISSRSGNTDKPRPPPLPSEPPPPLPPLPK
CDK9/cyclin T1, sequence (P50750 whole entry): as the sequence (P50750 whole entry) above

## CCc1nc2cc(Cl)c(Cl)cc2n1C1CCCC1
MCF7 [1]
  GI50: 52 µM
HCT-116 [2]
  GI50: 38 µM

## CCn1c(C(F)(F)F)nc2cc(Cl)c(Cl)cc21
MCF7 [1]
  GI50: 72.9 µM
HCT-116 [2]
  GI50: 95.3 µM

## Cc1cc2nc[nH]c2cc1C [DIMEDAZOL]
MCF7 [1]
  GI50: 20 µM
HCT-116 [2]
  GI50: 51 µM

## Cc1cc2nc(C(F)(F)F)[nH]c2cc1C
MCF7 [1]
  GI50: 17 µM
HCT-116 [2]
  GI50: 56 µM

## Cc1nc2cc(Cl)c(Cl)cc2n1C1CCCC1
MCF7 [1]
  GI50: 40 µM
[3]
  inhibition: Active
HCT-116 [2]
  GI50: 13 µM
HCT-116 [4]
  Activity: inactive
CDK9/cyclin T1
  Ki: 1.51 µM
HCT-116 [5]
  Activity: >17%
[6]
  inhibition: Active
[7]
  inhibition: Active
[8]
  inhibition: inactive
[9]
  inhibition: Dose-dependent effect
HCT-116 [10]
  Activity: Active

## Cn1c(C(F)(F)F)nc2cc(Cl)c(Cl)cc21
MCF7 [1]
  GI50: 39 µM
HCT-116 [2]
  GI50: 56 µM

## C[S+]([O-])c1nc2cc(Cl)c(Cl)cc2n1C1CCCC1 (stereo not drawn)
MCF7 [1]
  GI50: 0.5 µM
HCT-116 [2]
  GI50: 0.5 µM
HCT-116 [4]
  Activity: inactive
CDK9/cyclin T1
  Ki: > 5 µM
HCT-116 [11]
  Activity: <7%
HCT-116 [10]
  Activity: Active

## Nc1ccccc1Cn1c(C(F)(F)F)nc2cc(Cl)c(Cl)cc21
MCF7 [1]
  GI50: 55.6 µM
HCT-116 [2]
  GI50: 26.1 µM

## FC(F)(F)c1ccc(Cn2c(C(F)(F)F)nc3cc(Cl)c(Cl)cc32)cc1
MCF7 [1]
  GI50: 17 µM
HCT-116 [2]
  GI50: 19 µM

## O=[N+]([O-])c1ccccc1Cn1c(C(F)(F)F)nc2cc(Cl)c(Cl)cc21
MCF7 [1]
  GI50: 1.5 µM
HCT-116 [2]
  GI50: 5.9 µM

## CCc1nc2cc(Cl)c(Cl)cc2[nH]1
MCF7 [1]
  GI50: 48 µM
HCT-116 [2]
  GI50: 46 µM

## CC(C)c1nc2cc(Cl)c(Cl)cc2[nH]1
MCF7 [1]
  GI50: 57 µM
HCT-116 [2]
  GI50: 52 µM

## Clc1cc2nc[nH]c2cc1Cl
MCF7 [1]
  GI50: 73 µM
HCT-116 [2]
  GI50: 66 µM

## CC(C)n1c(C(F)(F)F)nc2cc(Cl)c(Cl)cc21
MCF7 [1]
  GI50: 70.5 µM
HCT-116 [2]
  GI50: 81.9 µM

## COc1cc2ncn([C@@H]3O[C@H](CO)[C@@H](O)[C@H]3O)c2cc1OC
MCF7 [1]
  GI50: > 100 µM
HCT-116 [2]
  GI50: > 100 µM

## OC[C@H]1O[C@@H](n2cnc3cc(Cl)c(Cl)cc32)[C@H](O)[C@@H]1O [DICHLORORIBOBENZIMIDAZOLE]
MCF7 [1]
  GI50: 36 µM
HCT-116 [2]
  GI50: 25 µM
HCT-116 [5]
  Activity: 20%
HCT-116 [12]
  Activity: Active
HCT-116 [10]
  Activity: Active

## FC(F)(F)c1nc2cc(Cl)c(Cl)cc2n1C1CCCC1
MCF7 [1]
  GI50: 21 µM
HCT-116 [2]
  GI50: 22 µM

## O=[N+]([O-])c1ccc(Cn2c(C(F)(F)F)nc3cc(Cl)c(Cl)cc32)cc1
MCF7 [1]
  GI50: 97.3 µM
HCT-116 [2]
  GI50: 81.6 µM

## FC(F)(F)c1cccc(Cn2c(C(F)(F)F)nc3cc(Cl)c(Cl)cc32)c1
MCF7 [1]
  GI50: 68 µM
HCT-116 [2]
  GI50: 50.5 µM

## CS(=O)(=O)c1nc2cc(Cl)c(Cl)cc2n1C1CCCC1
MCF7 [1]
  GI50: 0.6 µM
HCT-116 [2]
  GI50: 0.6 µM
HCT-116 [4]
  Activity: inactive
CDK9/cyclin T1
  Ki: > 5 µM
HCT-116 [11]
  Activity: <7%
HCT-116 [10]
  Activity: Active

## O=[N+]([O-])c1cccc(Cn2c(C(F)(F)F)nc3cc(Cl)c(Cl)cc32)c1
MCF7 [1]
  GI50: 60 µM
HCT-116 [2]
  GI50: 22.8 µM

## Clc1cc2nc(-c3ccccc3Cl)[nH]c2cc1Cl
MCF7 [1]
  GI50: 22 µM
HCT-116 [2]
  GI50: 23 µM

## C=CCn1c(C(F)(F)F)nc2cc(Cl)c(Cl)cc21
MCF7 [1]
  GI50: 87 µM
HCT-116 [2]
  GI50: 89.2 µM

## FC(F)(F)c1nc2cc(Cl)c(Cl)cc2n1Cc1ccccc1
MCF7 [1]
  GI50: 8.7 µM
HCT-116 [2]
  GI50: 8.6 µM

## CC(C)c1nc2cc(Cl)c(Cl)cc2n1C1CCCC1
MCF7 [1]
  GI50: 43 µM
HCT-116 [2]
  GI50: 9 µM
CDK9/cyclin T1
  Ki: 3.33 µM
[8]
  inhibition: inactive

## Fc1ccccc1-c1nc2cc(Cl)c(Cl)cc2[nH]1
MCF7 [1]
  GI50: 47.5 µM
HCT-116 [2]
  GI50: 56.5 µM

## CCc1nc2ccccc2n1[C@@H]1O[C@H](CO)[C@@H](O)[C@H]1O
MCF7 [1]
  GI50: 71.3 µM
HCT-116 [2]
  GI50: 70.6 µM

## Nc1cccc(Cn2c(C(F)(F)F)nc3cc(Cl)c(Cl)cc32)c1
MCF7 [1]
  GI50: 77.5 µM
HCT-116 [2]
  GI50: 22.6 µM

## FC(F)(F)c1nc2cc(Cl)c(Cl)cc2n1CC1CC1
MCF7 [1]
  GI50: 60.2 µM
HCT-116 [2]
  GI50: 61.3 µM

## Clc1cc2ncn(C3CCCC3)c2cc1Cl
MCF7 [1]
  GI50: 42 µM
HCT-116 [2]
  GI50: 37 µM

## CSc1nc2cc(Cl)c(Cl)cc2n1C1CCCC1
MCF7 [1]
  GI50: 3.9 µM
HCT-116 [2]
  GI50: 2.9 µM
CDK9/cyclin T1
  Ki: > 5 µM

## Cc1nc2cc(Cl)c(Cl)cc2[nH]1
MCF7 [1]
  GI50: 28 µM
HCT-116 [2]
  GI50: 51 µM

## OC[C@H]1O[C@@H](n2cnc3cc(F)c(F)cc32)[C@H](O)[C@@H]1O
MCF7 [1]
  GI50: 57.9 µM
HCT-116 [2]
  GI50: 67 µM

## FC(F)(F)c1nc2cc(Cl)c(Cl)cc2[nH]1
MCF7 [1]
  GI50: 6 µM
HCT-116 [13]
  RatioGI50: 3.5
HCT-116 [2]
  GI50: 7 µM
MCF7 [14]
  RatioGI50: 6
